The test system of this experiment is Mycobacterium tuberculosis variant bovis. In words: Antimycobacterial activity against Mycobacterium bovis BCG Pasteur ATCC 35734 assessed as inhibition of bacterial growth measured after 7 days by resazurin dye based analysis. In kind it is functional. As to conditions: BCG Pasteur ATCC 35734, 168 h, time 7 day. Summed up:
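Strains grown in 7H9 broth with 0.2% glycerol, 10% OADC and 0.05% Tween-80. Inoculum was about 5 × 10^5 CFU/mL, checked by plating on 7H10/OADC agar to be 3–8 × 10^5. Read at 2 days for M. smegmatis and 7 days for M. tuberculosis H37Ra, M. bovis and M. avium. Resazurin 30 μg/mL was then added for one further day. Values are averages of at least two experiments.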

≈ marks a conversion by molar mass, not a printed value.

For the compound `NNC(=O)c1ccncc1` [ISONIAZID], the MIC worked out at 0.13 µg/mL (≈ 0.948 µM).

For the compound `CN1C(=O)[C@@H]2NC(=O)[C@@H]3NC(=O)[C@@H](c4ccc(O)cc4)NC(=O)[C@H](NC(=O)C(N)c4ccc(O)cc4)Cc4c[nH]c5cc(ccc45)-c4cc3cc(c4O)Oc3ccc(cc3)C[C@H]1C(=O)N[C@@H](C(=O)O)c1ccc(O)c(c1)Oc1ccc2cc1` (stereo partly drawn), the MIC amounted to 8 µg/mL (≈ 7.14 µM).

As for `CN1C(=O)[C@@H](c2cc(Cl)c(O)c(Cl)c2)NC(=O)[C@@H]2NC(=O)[C@@H](c3cc(Cl)c(O)c(Cl)c3)NC(=O)[C@H](NC(=O)C(=O)c3cc(Cl)c(O)c(Cl)c3)Cc3c[nH]c4cc(ccc34)-c3cc2cc(c3O)Oc2ccc(cc2)C[C@H]1C(=O)N[C@@H](C(=O)O)c1ccc(O)cc1` [ISOCOMPLESTATIN], the minimum inhibitory concentration (MIC) was determined as 64 µg/mL (≈ 48.2 µM).

The values are drawn from ChEMBL document CHEMBL5331111, “Synthetic Biology Facilitates Semisynthetic Development of Type V Glycopeptide Antibiotics Targeting Vancomycin-Resistant Enterococcus” (J Med Chem, 2023).
